For five compounds, T/C, IC50 and Activity results are on record in ChEMBL document CHEMBL1123889, “Improved synthesis and antitumor activity of 1-deazaadenosine” (J Med Chem, 1987).

For orientation: T/C means the ratio of treated to control.

Data set [1] has as its system L1210. The data set is described as follows: Antitumor activity against leukemia L1210 cells at 25.0 mg/kg/day expressed as mean survival of treated mice (T) to untreated (C) was reported. The format is functional, Mus musculus.
Data set [2] deals with P388. In words: (§1) The compound was tested in vitro for antitumor activity(50% inhibition of tumor cell growth) against the P388 murine cell lines after 72 hours. The format is functional. Conditions: Mus musculus, P388, 72 h; read-out: ID50 (the source's name). In short, it runs like this: (§2)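 Murine leukemia cells (P388, the doxorubicin-resistant subline P388/DX, or L1210) were grown as suspension cultures in 1640 medium with 10% fetal calf serum, 20 µM 2-mercaptoethanol, […] and antibiotics, at 37 °C in humidified 5% CO2. 5 × 10^5 exponentially growing cells were exposed to a range of drug concentrations for 72 h, then Coulter-counted. ID50 is the concentration giving 50% growth inhibition versus untreated controls.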

The test system of data set [3] is KB. In words: The compound was tested in vitro for antitumor activity(50% inhibition of tumor cell growth) against KB human cell lines after 72 hr. The format is functional. Conditions: read-out: ID50 (the source's name). In short, it runs like this:
(§3)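 5 × 10^5 exponentially growing human tumour cells were exposed to a range of drug concentrations for the stated time (72 or 144 h), then counted on a Coulter counter. ID50 is the concentration in the culture medium giving 50% inhibition of cell growth relative to untreated controls.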

Data set [4] has as its system L1210. The data set is described as follows: Antitumor activity against leukemia L1210 cells at 12.5 mg/kg/day expressed as Number of mice died for toxicity to number of treated mice; 0/10 mice. The format is functional, Mus musculus.
Data set [5] relates to HeLa. The data set is described as follows: The compound was tested in vitro for antitumor activity(50% inhibition of tumor cell growth) against HeLa human cell lines after 144 hr. It counts as functional. Conditions: read-out: ID50 (the source's name). The procedure, abridged: (§4)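 5 × 10^5 exponentially growing cells exposed to varying drug concentrations for 144 h, then counted with a Coulter counter. ID50 is the drug concentration in culture medium giving 50% inhibition of cell growth versus untreated controls.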

Data set [6] relates to Mus musculus. The data set is described as follows: Antitumor activity against leukemia P388/DX cells at 3.1 mg/kg/day expressed as toxic deaths in mice was reported; 0/10 mice. It counts as functional. The procedure, abridged:
(§5)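 BDF1 mice given 10^6 doxorubicin-resistant P388 cells ip; the line was kept by weekly ip passage with doxorubicin. Compound was dissolved in distilled water just before use and given ip daily for 7 days from 24 h post-inoculation; 10 mice per dose. %T/C = median survival of treated/control ×100, with 125 significant. Toxicity was judged by autopsy (spleen and liver shrinkage).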

Data set [7] relates to Mus musculus. The data set is described as follows: Antitumor activity against leukemia P388/DX cells at 6.3 mg/kg/day expressed as mean survival of treated mice (T) to untreated (C) was reported. It counts as functional. The procedure, abridged: as §5
The test system of data set [8] is L1210. In words: Antitumor activity against leukemia L1210 cells at 25.0 mg/kg/day expressed as Number of mice died for toxicity to number of treated mice; 6/10 mice. It counts as organism-based. Conditions: mouse, in vivo.
The subject of data set [9] is Mus musculus. In words: Antitumor activity against leukemia P388/DX cells at 3.1 mg/kg/day expressed as mean survival of treated mice (T) to untreated (C) was reported. The format is functional. In short, it runs like this: as §5
The subject of data set [10] is L1210. The data set is described as follows: Antitumor activity against leukemia L1210 cells at 6.3 mg/kg/day expressed as Number of mice died for toxicity to number of treated mice; 0/10 mice. The format is functional, Mus musculus.
The subject of data set [11] is L1210. The data set is described as follows: (§6) The compound was tested in vitro for antitumor activity(50% inhibition of tumor cell growth) against the L1210 murine cell lines after 72 hours. It counts as functional. The conditions noted are these: Mus musculus, L1210, 72 h; read-out: ID50 (the source's name). The procedure, abridged: as §2
Data set [12] deals with KB. The data set is described as follows: The compound was tested in vitro for antitumor activity(50% inhibition of tumor cell growth) against KB human cell lines after 144 hr. The format is functional. The conditions noted are these: read-out: ID50 (the source's name). In short, it runs like this:
as §4

Data set [13] concerns Mus musculus. The data set is described as follows: Antitumor activity against leukemia P388/DX cells at 12.5 mg/kg/day expressed as mean survival of treated mice (T) to untreated (C) was reported. It counts as functional. In short, it runs like this:
as §5

For data set [14], the system named is L1210. The data set is described as follows: Antitumor activity against leukemia L1210 cells at 12.5 mg/kg/day expressed as mean survival of treated mice (T) to untreated (C) was reported. The format is functional, Mus musculus.
Data set [15] is filed under the species Mus musculus. The data set is described as follows: (§7) The compound was tested in vitro for antitumor activity(50% inhibition of tumor cell growth) against the P388/doxorubicin resistant murine cell lines after 72 hours. The format is functional. Conditions: P388, 72 h, read-out: ID50 (the source's name). In short, it runs like this:
as §2

The subject of data set [16] is Mus musculus. The data set is described as follows: Antitumor activity against leukemia P388/DX cells at 6.3 mg/kg/day expressed as toxic deaths in mice was reported; 0/10 mice. It counts as functional. The procedure, abridged: as §5
In data set [17] the test system is Mus musculus. The data set is described as follows: Antitumor activity against leukemia P388/DX cells at 12.5 mg/kg/day expressed as toxic deaths in mice was reported; 0/10 mice. It counts as functional. The procedure, abridged:
as §5

For data set [18], the system named is HeLa. In words: The compound was tested in vitro for antitumor activity(50% inhibition of tumor cell growth) against HeLa human cell lines after 72 hr. Conditions: read-out: ID50 (the source's name). The format is functional. The procedure, abridged: as §3
Data set [19] deals with L1210. In words: Antitumor activity against leukemia L1210 cells at 6.3 mg/kg/day expressed as mean survival of treated mice (T) to untreated (C) was reported. It counts as functional, Mus musculus.
For data set [20], the system named is Mus musculus. In words: Antitumor activity against leukemia P388/DX cells at 300.0 mg/kg/day expressed as mean survival of treated mice (T) to untreated (C) was reported. The format is functional. The procedure, abridged: (§8)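 BDF1 mice given 10^6 doxorubicin-resistant P388 cells ip. Compound was dissolved in distilled water just before use and given ip daily for 9 days from 24 h post-inoculation. %T/C = median survival of treated/control ×100, with 125 significant. Toxic deaths were judged by gross autopsy, mainly from reduced spleen and liver size.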

Data set [21] relates to Mus musculus. The data set is described as follows: Antitumor activity against leukemia P388/DX cells at 100.0 mg/kg/day expressed as toxic deaths in mice was reported; 0/10 mice. The format is functional. In short, it runs like this:
as §8

The test system of data set [22] is L1210. The data set is described as follows: Antitumor activity against leukemia L1210 cells at 150.0 mg/kg/day expressed as Number of mice died for toxicity to number of treated mice; 0/10 mice. The format is functional, Mus musculus.
Data set [23] concerns L1210. The data set is described as follows: Antitumor activity against leukemia L1210 cells at 75.0 mg/kg/day expressed as mean survival of treated mice (T) compared to untreated (C) was reported. The format is functional, Mus musculus.
Data set [24] relates to Mus musculus. The data set is described as follows: Antitumor activity against leukemia P388/DX cells at 300.0 mg/kg/day expressed as toxic deaths in mice was reported; 8/20 mice. The conditions noted are these: in vivo.
Data set [25] deals with L1210. In words: Antitumor activity against leukemia L1210 cells at 150.0 mg/kg/day expressed as mean survival of treated mice (T) to untreated (C) was reported. It counts as functional, Mus musculus.
Data set [26] deals with Mus musculus. The data set is described as follows: Antitumor activity against leukemia P388/DX cells at 150.0 mg/kg/day expressed as mean survival of treated mice (T) to untreated (C) was reported. The format is functional. The procedure, abridged: as §8
Data set [27] has as its system Mus musculus. The data set is described as follows: Antitumor activity against leukemia P388/DX cells at 150.0 mg/kg/day expressed as toxic deaths in mice was reported; 2/20 mice. Conditions: in vivo.
For data set [28], the system named is Mus musculus. In words: Antitumor activity against leukemia P388/DX cells at 100.0 mg/kg/day expressed as mean survival of treated mice (T) to untreated (C) was reported. It counts as functional. In short, it runs like this:
as §8

The subject of data set [29] is L1210. The data set is described as follows: Antitumor activity against leukemia L1210 cells at 75.0 mg/kg/day expressed as Number of mice died for toxicity to number of treated mice; 0/10 mice. It counts as functional, Mus musculus.
For data set [30], the system named is L1210. The description is as §6. The format is functional. The conditions noted are these: Mus musculus, L1210, 72 h; read-out: ID50 (the source's name). In short, it runs like this:
(§9)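 Suspension cultures were grown in 1640 medium with 10% fetal calf serum, 20 µM 2-mercaptoethanol, […] and antibiotics at 37 °C in 5% CO2. 5×10^5 exponentially growing cells were exposed to varying drug concentrations for 72 h, then counted with a Coulter counter. ID50 is the concentration giving 50% growth inhibition versus untreated controls.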
This is another data set of the same source.

Data set [31] relates to P388. Described as §1. It counts as functional. The conditions noted are these: Mus musculus, P388, 72 h; read-out: ID50 (the source's name). The procedure, abridged:
as §9
This is another data set of the same source.

The species entered for data set [32] is Mus musculus. The description is as §7. The conditions noted are these: P388, 72 h, read-out: ID50 (the source's name). It counts as functional. In short, it runs like this: as §9
This is another data set of the same source.

SMILES strings stand for the structures.

With `Nc1ccnc2c1ncn2[C@@H]1O[C@H](CO)[C@@H](O)[C@H]1O`, the T/C in the data set with L1210 [1] was found to be 88%; in the data set with Mus musculus [7], 106%; in the data set on Mus musculus [9], 106%; in the data set with Mus musculus [13], 111%; in the data set on L1210 [14], 113%; in the data set with L1210 [19], 100%. Further, the IC50 stood at 1100 nM in the data set with P388 [2]; 300 nM in the data set with KB [3]; 1200 nM in the data set on HeLa [5]; 1800 nM with L1210 [11]; 600 nM in the data set on KB [12]; 400 nM in the data set filed under Mus musculus [15]. The IC50 with HeLa [18] came out at 1200 nM. In addition, the Activity in the data set with L1210 [4] was determined as 0; in the data set on Mus musculus [6] it was 0; with L1210 [8], 6; with L1210 [10] it was 0; in the data set on Mus musculus [16], 0; with Mus musculus [17], 0.
With `O=[N+]([O-])c1ccnc2c1ncn2C1O[C@H](CO)[C@@H](O)[C@H]1O` (some centres not stated), the T/C is 22% in the data set on Mus musculus [20]; 106% in the data set on L1210 [23]; 106% with L1210 [25]; 97% in the data set with Mus musculus [26]; 95% with Mus musculus [28]. For the same compound, the Activity stood at 0 with Mus musculus [21]; 0 in the data set with L1210 [22]; 8 in the data set with Mus musculus [24]; 2 in the data set with Mus musculus [27]; 0 in the data set with L1210 [29]. Besides, the IC50 stood at 12500 nM in the data set on P388 [2]; 33800 nM with KB [3]; 27000 nM in the data set on HeLa [5]; 11800 nM in the data set on L1210 [11]; 13100 nM with KB [12]; 8100 nM in the data set listed under Mus musculus [15]. The IC50 in the data set on HeLa [18] was 64100 nM.
`Nc1ncnc2c1ncn2[C@@H]1O[C@H](CO)[C@@H](O)[C@H]1O` [ADENOSINE]: the IC50 with P388 [2] was found to be 12700 nM; with KB [3], 89800 nM; in the data set with HeLa [5], 27700 nM; with L1210 [11], 23600 nM; with KB [12] it was 25400 nM; in the data set filed under Mus musculus [15], 10800 nM. The IC50 in the data set with HeLa [18] was determined as 46000 nM.
`Nc1ccn([C@@H]2O[C@H](CO)[C@@H](O)[C@@H]2O)c(=O)n1` [CYTARABINE]: the IC50 with P388 [2] turned out to be 20 nM; in the data set with KB [3], 1000 nM; in the data set with HeLa [5], 100 nM; in the data set with L1210 [11], 20 nM; in the data set on KB [12], 1100 nM; in the data set filed under Mus musculus [15] it was 10 nM. Besides, in the data set with HeLa [18], the IC50 came to 600 nM.
`O=c1[nH]cc(F)c(=O)[nH]1` [FLUOROURACIL]: the IC50 is 13800 nM in the data set on KB [3]; 800 nM with HeLa [5]; 2000 nM with KB [12]; 400 nM with L1210 [30]; 300 nM in the data set on P388 [31]; 6100 nM in the data set with HeLa [18]. Also, in the data set listed under Mus musculus [32], the IC50 is 100 nM.
